Laboratory results published in ChEMBL document CHEMBL3769305, “Glucose-functionalized amino-OPEs as biocompatible photosensitizers in PDT” (Eur J Med Chem, 2016).
Calls of active or inactive are those of the source. The rule behind the calls is not given here.

Tests used:
HeLa [1] = experiment: Phototoxicity against human HeLa cells assessed as cell lethality at 3 to 250 uM incubated for 6 hrs followed by UV irradiation at 1 J/cm'2 measured after 24 hrs by MTT assay; type: functional
How it was run: (§1)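 Cultures at 60–70% confluence were loaded with the photosensitizer for 6 h in medium with 1% FBS and <0.5% DMSO. Medium was then replaced and cells were irradiated with UVA (300–400 nm, 15.9 W/m² at 10 cm), then washed and kept in complete medium for 24 h. Survival was read by MTT (50 µg/mL, 4 h, 542 nm) as % of untreated control OD.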

HaCaT [2] = experiment: Induction of apoptosis in human HaCaT cells at LD50 after 24 hrs by acridine orange/ethidium bromide staining-based assay in presence of 0.25 to 0.5 J/cm'2 UVA light; type: cell-based
HEp-2 [3] = experiment: Induction of morphological changes in human Hep2 cells assessed as nuclear retraction at LD50 after 24 hrs by Hoechst 33258 staining-based fluorescence microscopy in presence of UVA light; type: functional, cell-based
[4] = Phototoxicity against human Hep2 cells assessed as cell lethality at 3 to 250 uM incubated for 6 hrs followed by UV irradiation at 1 J/cm'2 measured after 24 hrs by MTT assay; type: functional, HEp-2; how it was run: as §1
HEp-2 [5] = experiment: Induction of microtubule disruption in human Hep2 cells assessed as increase in altered metaphase at LD50 after 24 hrs by immunofluorescence assay in presence of UVA light; type: cell-based
HeLa [6] = experiment: Induction of cell morphological changes in human HeLa cells assessed as cytoplasmic retraction at 3 to 5 uM after 24 hrs by Hoechst 33258 staining-based phase contrast microscopy in presence of UVA light; type: functional
HEp-2 [7] = experiment: Induction of cell morphological changes in human Hep2 cells assessed as appearance of rounded cells at 3 to 5 uM after 24 hrs by Hoechst 33258 staining-based phase contrast microscopy in presence of UVA light; type: functional
[8] = Induction of microtubule disruption in human Hep2 cells assessed as abnormality in chromosome distribution at LD50 after 24 hrs by immunofluorescence assay in presence of UVA light; type: cell-based; settings: HEp-2
HeLa [9] = experiment: Phototoxicity against human HeLa cells assessed as appearance of rounded cells at LD50 after 24 hrs by acridine orange/ethidium bromide staining-based assay in presence of 0.25 to 0.5 J/cm'2 UVA light; type: functional, cell-based
How it was run: (§2)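 Cells (HaCaT, HeLa in DMEM; HEp-2 in RPMI; 10% FBS) at 60–70% confluence were incubated 6 h with 3·10^-6 M photosensitizer (DMSO stock diluted in medium with 1% FBS, final DMSO <0.5%). Medium was replaced and cells were given 0.25 J/cm² UVA (300–400 nm). 24 h later, cells were stained live with 50 µg/ml AO plus 50 µg/ml EtBr in PBS. Within 15 min, 200 cells per condition were scored as living, rounded, apoptotic or necrotic.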

[10] = Dark toxicity against human Hep2 cells assessed as cell survival at 10 uM incubated for 6 hrs measured after 24 hrs by MTT assay; type: cell-based, HEp-2; settings: read-out: Survival
How it was run: (§3)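 Cells (HaCaT and HeLa in DMEM, HEp-2 in RPMI, each with 10% FBS, at 37 °C and 5% CO2) were treated at 60–70% confluence. The compound was added from a 10^-3 M DMSO stock in medium with 1% FBS (final DMSO <0.5%) at 3·10^-6 to 2.5·10^-5 M and kept in the dark (6 h per table footnote, 18 h per methods). After 24 h, MTT at 50 µg/mL for 4 h, read at 542 nm as % of control OD.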

[11] = Phototoxicity against human HaCaT cells incubated for 6 hrs followed by UV irradiation at 0.25 J/cm'2 measured after 24 hrs by MTT assay; type: cell-based; settings: read-out: LD50; how it was run: as §1
HaCaT [12] = experiment: Phototoxicity against human HaCaT cells assessed as cell lethality at 3 to 250 uM incubated for 6 hrs followed by UV irradiation at 2 J/cm'2 measured after 24 hrs by MTT assay; type: cell-based; how it was run: as §1
[13] = Induction of singlet-oxygen generation at 5 x 10^-5 M irradiated at 380 nm by uric acid degradation assay; type: physicochemical; settings: 0.38 µM
[14] = Dark toxicity against human HeLa cells assessed as cell survival at 10 uM incubated for 6 hrs measured after 24 hrs by MTT assay; type: cell-based; settings: read-out: Survival; how it was run: as §3
HEp-2 [15] = experiment: Induction of cell morphological changes in human Hep2 cells assessed as cytoplasmic vacuolization at 3 to 5 uM after 24 hrs by Hoechst 33258 staining-based phase contrast microscopy in presence of UVA light; type: functional
HEp-2 [16] = experiment: Induction of necrosis in human Hep2 cells at LD50 after 24 hrs by acridine orange/ethidium bromide staining-based assay in presence of 0.25 to 0.5 J/cm'2 UVA light; type: functional, cell-based; how it was run: as §2
[17] = Phototoxicity against human Hep2 cells assessed as cell lethality at 3 to 250 uM incubated for 6 hrs followed by UV irradiation at 0.5 J/cm'2 measured after 24 hrs by MTT assay; type: functional, HEp-2; how it was run: as §1
[18] = Induction of microtubule disruption in human HaCaT cells assessed as increase in altered metaphase at LD50 after 24 hrs by immunofluorescence assay in presence of UVA light; type: cell-based
HaCaT [19] = experiment: Drug uptake in human HaCaT cells at 1 uM after 6 hrs by fluorescence microscopy; type: ADME, cell-based
How it was run: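 Cells on glass coverslips at 60–70% confluence were exposed to 1×10^-6 M compound in medium with 1% FBS (DMSO <0.5%) for 6 h at 37 °C. After two PBS washes they were imaged live under UV excitation (365 nm), with blue excitation (460–490 nm) also used. Untreated cells served as autofluorescence controls.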

HeLa [20] = experiment: Induction of morphological changes in human HeLa cells assessed as nuclear retraction at LD50 after 24 hrs by Hoechst 33258 staining-based fluorescence microscopy in presence of UVA light; type: functional, cell-based
HeLa [21] = experiment: Induction of apoptosis in human HeLa cells at LD50 after 24 hrs by acridine orange/ethidium bromide staining-based assay in presence of 0.25 to 0.5 J/cm'2 UVA light; type: functional, cell-based
HeLa [22] = experiment: Induction of cell morphological changes in human HeLa cells assessed as cell detachment from substrate at 3 to 5 uM after 24 hrs by Hoechst 33258 staining-based phase contrast microscopy in presence of UVA light; type: functional
HEp-2 [23] = experiment: Induction of necrotic morphological changes in human Hep2 cells at LD50 after 24 hrs by Hoechst 33258 staining-based fluorescence microscopy in presence of UVA light; type: functional, cell-based
[24] = Induction of singlet-oxygen generation at 5 x 10^-5 M irradiated at 390 nm by uric acid degradation assay; type: physicochemical; settings: 0.39 µM

Compound | mortality (HeLa [1]) | Activity (HaCaT [2]) | Activity (HEp-2 [3]) | mortality [4] | Activity (HEp-2 [5]) | Activity (HeLa [6]) | Activity (HEp-2 [7]) | Activity [8] | Activity (HeLa [9]) | viability at 6 h, 10 µM [10] | CC50 at 24 h [11] | mortality (HaCaT [12]) | viability at 6 h, 10 µM [14] | Activity (HEp-2 [15]) | Activity (HEp-2 [16]) | mortality [17] | Activity [18] | Drug uptake (HaCaT [19]) | Activity (HeLa [20]) | Activity (HeLa [21]) | also measured
COc1cc(C#Cc2ccc(C#Cc3cc(OC)c(C#CCO[C@@H]4O[C@H](CO)[C@@H](O)[C@H](O)[C@H]4O)cc3OC)c(N(C)C)c2)c(OC)cc1C#CCO[C@@H]1O[C@H](CO)[C@@H](O)[C@H](O)[C@H]1O | >50% | Toxic | Active | >50% | Active | Active | Active | Active | Active | 85.6% | 3000 nM | > 50% | 82.2% | Active | Active | >50% | Non-toxic | Active | Active | Active | Activity [13]: Active; Activity (HeLa [22]): Active; Activity (HEp-2 [23]): Active
COc1cc(C#Cc2ccc(C#CCO[C@@H]3O[C@H](CO)[C@@H](O)[C@H](O)[C@H]3O)cc2N(C)C)c(OC)cc1C#Cc1ccc(C#CCO[C@@H]2O[C@H](CO)[C@@H](O)[C@H](O)[C@H]2O)cc1N(C)C | >50% | Toxic | Active | >50% | Active | Active | Active | Active | Active | 80.1% | 3000 nM | > 50% | 76.9% | Active | Active | >50% | Non-toxic | Active | Active | Active | Activity [24]: Active; Activity (HeLa [22]): Active; Activity (HEp-2 [23]): Active
